Source: ChEMBL document CHEMBL1671650, “In vitro activity and preclinical profile of TMC435350, a potent hepatitis C virus protease inhibitor” (Antimicrob Agents Chemother, 2009)

Tests used:
[1] = Ratio of AUC (0 to 31 hrs) in Sprague-Dawley rat lung to AUC (0 to 31 hrs) in Sprague-Dawley rat plasma at 40 mg/kg, po administered as single dose; assay type: ADME, organism-based; parameters: dose 40 mg/kg, route oral
Summary of the method: (§1)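 Male specific-pathogen-free Sprague-Dawley rats (200–300 g), three per group, single gastric intubation at 2 ml/kg of a vitamin E TPGS–PEG 400 solution; food and water ad libitum. Plasma sampled 30 min to 31 h; tissues dissected from oral groups. LC-MS/MS (LLOQ 1 ng/ml plasma, 5 ng/g tissue); noncompartmental analysis; ratios from mean of three rats.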

[2] = Ratio of AUC (0 to 31 hrs) in Sprague-Dawley rat spleen to AUC (0 to 31 hrs) in Sprague-Dawley rat plasma at 40 mg/kg, po administered as single dose; assay type: ADME, organism-based; parameters: dose 40 mg/kg, route oral; summary of the method: as §1
[3] = Ratio of AUC (0 to 31 hrs) in Sprague-Dawley rat heart to AUC (0 to 31 hrs) in Sprague-Dawley rat plasma at 40 mg/kg, po administered as single dose; assay type: ADME, organism-based; parameters: dose 40 mg/kg, route oral; summary of the method: as §1
[4] = Ratio of AUC (0 to 31 hrs) in Sprague-Dawley rat thymus to AUC (0 to 31 hrs) in Sprague-Dawley rat plasma at 40 mg/kg, po administered as single dose; assay type: ADME, organism-based; parameters: dose 40 mg/kg, route oral; summary of the method: as §1
[5] = Tmax in Sprague-Dawley rat large intestine; assay type: ADME, tissue-based
Summary of the method: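 Male Sprague-Dawley rats given a single oral dose of 40 mg/kg in TPGS–PEG400, three per time point. Tissues dissected at times up to 31 h and measured by LC-MS/MS (LLOQ 5 ng/g).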

[6] = Inhibition of HCV 1a H77 NS3/4A protease using RetS1 as a substrate by fluorescence resonance energy transfer cleavage assay
Hepatitis C virus [7] = experiment: Inhibition of HCV 1b isolate con1 NS3/4A protease using RetS1 as a substrate by fluorescence resonance energy transfer cleavage assay
Cathepsin S = Cathepsin S (Homo sapiens, UniProt P25774); experiment: Inhibition of human cathepsin S in human JY cells assessed as p10 accumulation by fluorescence-based assay; assay type: cell-based
Chain of Cathepsin S (P25774 whole entry, the tested form may be a part): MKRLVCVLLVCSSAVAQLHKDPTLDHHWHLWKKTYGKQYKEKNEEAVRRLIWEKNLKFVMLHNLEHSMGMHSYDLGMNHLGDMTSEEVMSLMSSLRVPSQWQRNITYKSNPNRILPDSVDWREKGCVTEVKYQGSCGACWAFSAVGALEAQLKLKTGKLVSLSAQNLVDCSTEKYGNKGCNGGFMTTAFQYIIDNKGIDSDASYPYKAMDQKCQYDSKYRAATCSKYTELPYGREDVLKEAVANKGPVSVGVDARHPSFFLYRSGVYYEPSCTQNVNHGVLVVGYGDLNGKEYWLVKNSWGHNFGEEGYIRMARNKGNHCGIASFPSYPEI
Summary of the method: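 Cellular cathepsin S assay in the human JY B-cell line, read as invariant chain degradation (p10 fragment accumulation). Top concentration 10 μM.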

Hepatitis C virus [8] = experiment: Antiviral activity against Hepatitis C virus 1b infected in human HuH7 cells assessed as viral RNA level after 72 hrs by luciferase reporter gene assay; assay type: functional, organism-based, Hepacivirus hominis; settings: genotype 1b, Huh-7, 72 h
Summary of the method: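 Huh7-Luc cells carrying a genotype 1b con1 subgenomic replicon (clone ET, firefly luciferase, adaptive mutations E1202G/T1280I/K1846T). 2,500 cells/well, serial dilutions, 0.5% DMSO final, no G418. Luciferase signal read after 72 h; EC50 taken from the dose-response curve relative to medium control.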

Hepatitis C virus [9] = experiment: Antiviral activity against Hepatitis C virus 1b infected in human HuH7 cells assessed as viral RNA level after 72 hrs by quantitative reverse transcriptase PCR; assay type: functional, organism-based, Hepacivirus hominis; settings: genotype 1b, Huh-7, 72 h
Summary of the method: (§2)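 Replicon cells (Huh7-Luc at 3,000/well; con1b S2204I or 1a H77 P1496L/S2204I at 6,000/well) exposed to a dilution range for 72 h in 0.5% DMSO without G418. Lysates reverse transcribed 30 min at 42°C with an HCV 5′UTR primer and an RPL13A control. Inhibition from threshold-cycle difference versus mock; EC50 taken from the dose-response curve.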

Hepatitis C virus [10] = experiment: Antiviral activity against Hepatitis C virus 1b isolate con1 infected in human HuH7 cells assessed as viral RNA level after 72 hrs by quantitative reverse transcriptase PCR; assay type: functional, organism-based, Hepacivirus hominis; settings: Con1, Huh-7, 72 h; summary of the method: as §2
Hepatitis C virus [11] = experiment: Antiviral activity against HCV 1a H77 infected in human HuH7 cells assessed as viral RNA level after 72 hrs by quantitative reverse transcriptase PCR; assay type: functional, organism-based, Hepacivirus hominis; settings: genotype 1a H77, Huh-7, 72 h; summary of the method: as §2
[12] = Cytotoxicity against human HuH7 cells infected with Hepatitis C virus subtype 1b after 3 to 4 days by resazurin proliferation assay; assay type: cell-based, Huh-7
Summary of the method: (§3)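 Human cell lines in DMEM with 10% heat-inactivated FBS and 2 mM L-glutamine (replicon cells plus 0.75 mg/ml G418 in maintenance). Exposed to compound for 3 to 4 days; resazurin fluorescence read-out. CC50 from inhibition curves.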

[13] = Cytotoxicity against human HuH7 cells upto 42 uM after 3 to 4 days by resazurin proliferation assay; assay type: cell-based; settings: huh-7; summary of the method: as §3
HepG2 = experiment: Cytotoxicity against human HepG2 cells upto 42 uM after 3 to 4 days by resazurin proliferation assay; assay type: cell-based; summary of the method: as §3
[14] = Cytotoxicity against human HEK293T cells upto 42 uM after 3 to 4 days by resazurin proliferation assay; assay type: cell-based; settings: hek-293t; summary of the method: as §3
[15] = Cytotoxicity against human MT4 cells after 3 to 4 days by resazurin proliferation assay; assay type: cell-based; summary of the method: as §3
[16] = Cytotoxicity against human MRC5 cells after 3 to 4 days by resazurin proliferation assay; assay type: cell-based; summary of the method: as §3
[17] = Cytotoxicity against human Saos2 cells after 3 to 4 days by resazurin proliferation assay; assay type: cell-based, SAOS-2; summary of the method: as §3
[18] = Cytotoxicity against human HT1080 cells after 3 to 4 days by resazurin proliferation assay; assay type: cell-based, HT-1080; summary of the method: as §3
[19] = Cytotoxicity against staphylococcal enterotoxin B-stimulated human PBMC cells; assay type: cell-based
PBMC = experiment: Cytostatic activity against human PBMC cells assessed as incorporation of [3H]thymidine; assay type: ADME, cell-based; settings: read-out: CS50 (the source's name)
Hepatitis C virus [20] = experiment: microbe, parasite or virus in culture
Hepatitis C virus [21] = experiment: microbe, parasite or virus in culture; remark: listed apart in the source
Hepatitis C virus [22] = experiment: microbe, parasite or virus in culture; remark: listed apart in the source
Hepatitis C virus [23] = experiment: microbe, parasite or virus in culture; remark: listed apart in the source

COc1ccc2c(O[C@@H]3C[C@H]4C(=O)N[C@]5(C(=O)NS(=O)(=O)C6CC6)C[C@H]5/C=C\CCCCN(C)C(=O)[C@@H]4C3)cc(-c3nc(C(C)C)cs3)nc2c1C [SIMEPREVIR]
Kp [1]: 0.5 | Kp [2]: 0.3 | Kp [3]: 0.5 | Kp [4]: 0.5 | Tmax [5]: 8 h | Ki [6]: 0.5 nM | Ki (Hepatitis C virus [7]): 0.4 nM | IC50 (Cathepsin S): 800 nM | EC50 (Hepatitis C virus [8]): 8.1 nM | EC90 (Hepatitis C virus [8]): 23.6 nM | EC50 (Hepatitis C virus [9]): 13 nM | EC90 (Hepatitis C virus [9]): 28.7 nM | EC50 (Hepatitis C virus [10]): 25.2 nM | EC90 (Hepatitis C virus [10]): 118 nM | EC50 (Hepatitis C virus [11]): 28.4 nM | EC90 (Hepatitis C virus [11]): 120 nM | CC50 [12]: 47000 nM | Activity [13]: Non-toxic | Activity (HepG2): Non-toxic | Activity [14]: Non-toxic | CC50 [15]: 16000 nM | CC50 [16]: 16000 nM | CC50 [17]: 16000 nM | CC50 [18]: 16000 nM | CC50 [19]: 33000 nM | GI50 (PBMC): 10000 nM | EC50 ratio (Hepatitis C virus [20]): 1.4 | EC50 ratio (Hepatitis C virus [21]): 1.7 | EC50 ratio (Hepatitis C virus [22]): 1.8 | EC50 ratio (Hepatitis C virus [23]): 1.4
